Results collected from several papers.
Target: Phosphatidylinositol 4,5-bisphosphate 3-kinase catalytic subunit gamma isoform (PIK3CG, Homo sapiens, UniProt P48736)

Compound | observed | mode | method | concentration | quantity | value
Cc1ccc(C(=O)Nc2ccc(CN3CCN(C)CC3)c(C(F)(F)F)c2)cc1C#Cc1cnc2cccnn12 | enzyme activity | inhibitor |  | 23.5 nM | remaining activity | 85%
Cc1c(NC(=O)c2cc(C(N)=O)nc3cc(F)ccc23)c(C(F)(F)F)nn1Cc1ccc(C#N)cc1 | cell-free assay |  | competition with immobilised ligand | 1 µM | remaining binding | 80%
CS(=O)(=O)Nc1cc(-c2ccc3ncnc(Nc4ccc(F)c(Cl)c4)c3c2)cnc1Cl | enzyme activity | inhibitor | FRET | 10 µM | inhibition | 90 to 100%
C=CC(=O)Nc1cc(Nc2nccc(Nc3cc(Cl)c(F)cc3C(C)(C)O)n2)c(OC)cc1N1CC[C@@H](N(C)C)C1 | enzyme activity | inhibitor |  | 1 µM | inhibition | 11%
CCCS(=O)(=O)Nc1ccc(F)c(C(=O)c2c[nH]c3ncc(-c4ccc(Cl)cc4)cc23)c1F | enzyme activity | inhibitor |  | 1 µM | inhibition | < 10%
Cc1cc(-n2nc(Cc3cc(F)cc(C(F)(F)F)c3)nc2C)ccc1C(N)=O | cell-free assay |  | competition with immobilised ligand | 1 µM | remaining binding | 79%
O=S(=O)(Nc1cc(Sc2ncn[nH]2)c(O)c2ccccc12)c1ccc(-c2ccccc2)cc1 | enzyme activity | inhibitor |  | 1 µM | remaining activity | ≥ 75%
CS(=O)(=O)c1cc(C2(NC(=O)c3cncc4c3cnn4-c3ccc(F)cc3)CC2)ccn1 | cell-free assay |  | competition with immobilised ligand | 1 µM | remaining binding | 82%
CC(C)CCn1c(SCC(=O)Nc2ccccc2C(F)(F)F)nc2nccnc2c1=O | enzyme activity | inhibitor |  | 10 µM | inhibition | < 20%
COc1cc(Cl)c(C(=O)N[C@@H](CN[C@H]2CC[C@@H](N)CC2)Cc2ccc(C#N)cc2)cc1-c1ccc(CN[C@H](C)c2ccc(C)cc2)o1 | enzyme activity | inhibitor |  | 1 µM | remaining activity | 102%
O=C(CSc1nc2nccnc2c(=O)n1CCc1ccccc1)Nc1ccccc1 | enzyme activity | inhibitor |  | 10 µM | inhibition | < 20%
COc1cc(-c2cc(-c3ccc(N4CCNCC4)cc3)cnc2C)cc(OC)c1OC | enzyme activity | inhibitor |  | 0.1 µM | inhibition | 14%
